Source: PubChem BioAssay
STAT3 act-1: increases IL-6 driven STAT3 reporter signal; U3A cells, IL-6 STAT3-luciferase reporter, luminescence; 100% = signal with IL-6 EC80 alone; activation (% of control), % at 5.6 µM; hit rate 0.91% among 190,000;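 active = activation above the screen-wide mean of compound activation plus 3 SD, cut at about 130% in these data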;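 note: 0% = background luminescence of wells with medium and substrate only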
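Material: STAT1-lacking human U3A cells, STAT3 luciferase reporter | Benchmarks: IL-6-only wells as 100% reference | Probe or stimulus: IL-6 (33 ng/mL) | Timing: Compound 1 h, then IL-6 6 h at 37 °C | Detection: Luminescence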
Pf gamet viab: kills late stage P. falciparum gametocytes; P. falciparum stage V gametocytes, ATP luminescence, 24 h; inhibition, % at 10.9 µM; hit rate 0.065% among 150,000; AID 743093;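 active = inhibition above the mean plus 3 SD of compounds within the control limits, set per campaign, cut at about 38% in these data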;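 note: 0% = DMSO wells and 100% = medium only without gametocytes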
APP 5'UTR act: activates APP 5'UTR luciferase reporter; AID 1276; hit rate 1% among 190,000; activation, % at 2 µM; SH-SY5Y APP 5'UTR luciferase reporter, luminescence; zero percent = DMSO vehicle wells;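 active = activation above a set limit, based on mean plus 3 SD of controls, cut at about 140% in these data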
STAT1 act-1: increases IFN-gamma driven STAT1 reporter signal. NIH 3T3 STAT1-luciferase reporter, luminescence; 100% = IFN-gamma alone, no compound. activation (% of control), % at 5.5 µM. hit rate 2.6% among 200,000. AID 932;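 active = activation above the screen-wide mean activation plus 3 SD, cut at about 130% in these data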;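 note: raw ratio to IFN-gamma control signal so 100% means no change and 0% no light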
STAT1 inh: STAT1 signaling inhibition | NIH 3T3 STAT1-luciferase reporter, IFN-gamma, luminescence | inhibition, % at 5.5 µM | hit rate 0.35% among 200,000 | AID 920;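 active = inhibition above a set limit, the mean inhibition across all tested compounds plus 3 SD, cut at about 34% in these data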;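 note: 0% = IFN-gamma with DMSO and 100% = IFN-gamma with 300 µM nifuroxazide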
NF-kB neuron act: compounds increasing NF-kB expression in human neuronal cells; NF-kB reporter expression; active compounds read high; fold change at 12.5 µM; hit rate 1.6% among 190,000; AID 1239; in the data active = fold change above about 3.3
STAT3 act-2: confirmation of STAT3 signaling activators. shares compounds with STAT3 act-1. potentiation (% of control), % at 5.7 µM. U3A STAT3-luciferase reporter, IL-6 potentiation, luminescence; U3A cells lack STAT1; 100 means same as IL-6 alone. hit rate 64% among 1,200;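 active = percent activation of the STAT3 luciferase reporter above a set limit taken from the earlier primary screen, cut at about 130% in these data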;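 note: 0% = background signal of medium plus substrate and 100% = median of IL-6 with DMSO wells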
NFkB act 2: NF-kappaB activation in STAT3 activator counter-screen; shares compounds with STAT3 act-1; human cells, NF-kappaB reporter activation; activation (% of control), % at 5.7 µM; hit rate 11% among 1,200; in the data active = activation above about 120%;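 note: reporter induced by TNF-alpha stimulation; 100% = median of stimulated DMSO wells and 0% = no signal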
STAT1 act-2: counter-screen for STAT3 activators: STAT1 activation. shares compounds with STAT3 act-1. NIH 3T3 STAT1-luciferase reporter, IFN-gamma, luminescence. activation (% of control), % at 5.7 µM. hit rate 13% among 1,200. AID 1318;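 active = activation above the solvent-only control well mean plus 3 SD, set per screening run, cut at about 120% in these data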;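 note: 100% = IFN-gamma with DMSO median signal so 100% means no change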
* = called active by the depositor; / = no result given. Rows were chosen to be rich in hits. Some 3.9% of all compounds tested hit in one or more screens of this group.

SMILES | STAT3 act-1 | Pf gamet viab | APP 5'UTR act | STAT1 act-1 | STAT1 inh | NF-kB neuron act | STAT3 act-2 | NFkB act 2 | STAT1 act-2
Cc1c(C(=O)NCc2cccnc2)oc2ccc(S(=O)(=O)N3CC(C)CC(C)C3)cc12 (stereo not given) | 136* | / | 3 | 96 | 2 | 1.1 | 160* | 102 | 102
O=S(=O)(Nc1ccc(Cl)cn1)c1ccc(F)cc1 | / | 7 | / | / | / | / | / | / | /
COc1cc(NC(=O)c2ccc([N+](=O)[O-])cc2)c(OC)cc1NC(=O)CC(C)C | 99 | -21 | -9 | 93 | 5 | 0.9 | / | / | /
O=C(NC(=S)Nc1nc(-c2ccccc2)cs1)c1cccs1 | 142* | -2 | 10 | 94 | 7 | 0.96 | 147* | 98 | 87
Cc1ccc(S(=O)(=O)N(CC(O)CN2C(=O)NC(C)(C)C2=O)c2ccccc2)cc1 (stereo not given) | 187* | / | 11 | 98 | 2 | 1.1 | 96 | 109 | 101
O=C(O)C(Cc1c[nH]c2ccccc12)N1Cc2ccccc2C1=O (stereo not given) | 143* | 15 | -9 | 110 | -12 | / | 137* | 114 | 114
Cc1cc(C)cc(C(=O)NC(CC(N)=O)c2ccc(N3CCCCCC3)c([N+](=O)[O-])c2)c1 (stereo not given) | / | -7 | / | / | / | / | / | / | /
CN(C)c1cc(O)c(C(=S)Nc2ccccc2)c(N(C)C)c1 | 146* | / | 19 | 107 | -8 | 0.96 | 136* | 110 | 113
Cc1ccc(OCC(=O)Nc2ccc(CN3CCCCC3)cc2)c(C)c1 | 104 | -9 | 9 | 105 | -7 | 1.4 | / | / | /
Cc1cc(C)cc(NC(=S)/C(=C(\[O-])c2ccc(Cl)cc2Cl)[n+]2ccccc2)c1 | 103 | 0 | 1 | 99 | 1 | 1 | / | / | /
CCOc1ccc(NC(=O)c2ccccc2NC(=O)CN(C)CC(=O)Nc2ccc(C)cc2)cc1 | 149* | / | -8 | 101 | -1 | 0.62 | 119 | 108 | 120
O=C(COC(=O)/C=C/c1ccccc1[N+](=O)[O-])NC1CC1 | 149* | -18 | 8 | 86 | 13 | 0.82 | 142* | 100 | 83
Cc1ccc(NC(=O)c2cc(=O)[nH]c3ccccc23)cc1C | / | 19 | / | / | / | / | / | / | /
CN1C(=O)c2ccccc2C(C(=O)NCCCN2CCCC2=O)C1c1c[nH]c2ccccc12 (stereo not given) | 152* | 27 | -10 | 96 | 2 | 0.87 | 136* | 105 | 100
Fc1cccc(Cl)c1/C=N/Nc1ccccn1 | 138* | -15 | 18 | 128 | -30 | 1.8 | 144* | 113 | 127*
COC(=O)c1cccc(C(=O)Nc2ccc(C)cc2Br)n1 | 141* | -1 | 16 | 93 | 8 | 1.4 | 130 | 109 | 103
CCS(=O)(=O)Nc1cccc(C2=NN(S(=O)(=O)c3ccc(C)cc3)C(c3ccco3)C2)c1 (stereo not given) | 96 | 9 | -9 | 90 | 10 | 1 | / | / | /
O=C(c1ccc2ccccc2n1)N1CCN(c2ccccc2O)CC1 | 157* | 13 | 43 | 100 | 0 | 1.1 | 158* | 103 | 102
Cc1ccc(Nc2nnc(SCc3cc(=O)n4ccsc4n3)s2)c(C)c1 | 108 | 0 | -4 | 94 | 7 | 0.88 | / | / | /
Cc1nc2cc(-c3cccc(F)c3)nn2c(N2CCN(C(=O)c3ccco3)CC2)c1C | 137* | / | 15 | 97 | 3 | 2 | 120 | 114 | 91
COc1ccc(NC(=O)CN2CCN(c3c(C)cc(C)cc3C)CC2)cc1 | / | 16 | / | / | / | / | / | / | /
C(=N\Nc1nc2ccccc2[nH]1)/c1ccccc1 | 84 | -25 | 128 | 124 | -29 | 1 | / | / | /
CCC(C)(C)C1CCC(=NNc2nc3ccccc3[nH]2)CC1 (stereo not given) | 113 | -10 | 43 | 123 | -25 | 0.58 | / | / | /
CC(C)C[C@@H](CSc1ccccc1)N1CCN(CC(C)C)CCC1=O | / | -12 | / | / | / | / | / | / | /
Cc1ccc(-c2nnc(CCC(=O)N(C)Cc3nccs3)o2)s1 | 100 | 4 | 10 | 117 | -20 | 2.4 | / | / | /
SMILES | STAT3 act-1 | Pf gamet viab | APP 5'UTR act | STAT1 act-1 | STAT1 inh | NF-kB neuron act | STAT3 act-2 | NFkB act 2 | STAT1 act-2
CSc1ccc(-c2nnn(Cc3ccc(Br)cc3)n2)cc1 | 95 | / | -4 | 105 | -6 | 1.6 | / | / | /
O=C(N/N=C/c1ccc(O)cc1)c1[nH]c2ccc(Br)cc2c1-c1ccccc1 | 143* | 0 | -94 | 108 | -8 | 2.9 | 112 | 165* | 117
CCOCCCNC(=O)c1ccc2c(c1)N=C(CC)c1cc(Br)ccc1S2 | 157* | -1 | -94 | 117 | -19 | 3 | 122 | 160* | 119
O=C(O)CCC(C(=O)O)n1c(O)c(C2=c3ccccc3=NC2=O)sc1=S (stereo not given) | 145* | / | -2 | 105 | -4 | 1.2 | 138* | 105 | 97
CCOCC(=O)N1CCc2ccccc21 | 151* | -35 | 10 | 100 | -1 | 1.5 | 139* | 103 | 97
CCOc1ccccc1NC(=O)CCCc1ccc(OC)c(C)c1 | / | -6 | / | / | / | / | / | / | /
CC(CNC(=O)Cn1ccc(N)nc1=O)c1ccccc1 (stereo not given) | / | 12 | / | / | / | / | / | / | /
Cc1sc2nc3ccc(N4CCCCC4)nn3c(=O)c2c1C | 87 | 18 | 34 | 124 | -26 | 1.2 | / | / | /
c1ccc(-c2nc(CSc3nnc(-c4cccs4)o3)cs2)cc1 | 161* | -5 | 11 | 106 | -6 | 1.1 | 168* | 112 | 121*
O=c1c2ccccc2oc2nc(-c3ccco3)n(-c3ccccc3)c(=O)c12 | 136* | -5 | 93 | 110 | -11 | 0.85 | 135* | 109 | 109
O=C(Nc1nccs1)c1c(O)c2cccc3c2n(c1=O)CCC3 | 154* | / | 4 | 94 | 5 | 1 | 167* | 99 | 98
CC(=O)Nc1ccc(N/C=C(\C=O)c2nc3ccccc3o2)cc1 | 147* | 4 | -20 | 98 | 3 | 1.2 | 151* | 94 | 103
O=C(/C=C/c1ccccc1)c1ccccn1 | 108 | / | 10 | 116 | -18 | 1.2 | / | / | /
